ADAM17 inh: inhibits human ADAM17. P78536. recombinant ADAM17, EDANS/DABCYL FRET peptide cleavage. inhibition, % at 6.95 µM. 0.83% of 370,000 active. AID 720648;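 active = inhibition above the mean of compounds lying between control limits plus 3 SD, set per campaign, cut at about 8.5% in these data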
DDE Tn7 FP inh: disrupts Tn7 cyclic peptide binding to fibrin D-Dimer-E complex; FP displacement of FITC-Tn7 peptide from fibrin DD(E); 0% = median of compound wells per plate; inhibition, % at 8.3 µM; 0.13% of 370,000 active; AID 720508;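 active = inhibition above the mean of compounds falling within the control limits plus 3 SD of them, cut at about 14% in these data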
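Assay system: Fibrin-DD(E) protein isolated from polymerized human fibrin clots; read-out basis: percent inhibition; medium: Tris/NaCl/CaCl2 buffer, pH 7.8; signal: FP measurement; incubation: 10 min plus 3 h, room temperature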
ADAM10 inh: inhibitors of human ADAM10. O14672. recombinant ADAM10, EDANS/DABCYL FRET peptide cleavage, 3 h. inhibition, % at 7 µM. 0.62% of 370,000 active. AID 720582;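 active = inhibition above a per-campaign cutoff equal to the mean of compounds falling between control-based bounds plus 3 SD, cut at about 20% in these data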
Target sequence (O14672 214-748 limits assumed): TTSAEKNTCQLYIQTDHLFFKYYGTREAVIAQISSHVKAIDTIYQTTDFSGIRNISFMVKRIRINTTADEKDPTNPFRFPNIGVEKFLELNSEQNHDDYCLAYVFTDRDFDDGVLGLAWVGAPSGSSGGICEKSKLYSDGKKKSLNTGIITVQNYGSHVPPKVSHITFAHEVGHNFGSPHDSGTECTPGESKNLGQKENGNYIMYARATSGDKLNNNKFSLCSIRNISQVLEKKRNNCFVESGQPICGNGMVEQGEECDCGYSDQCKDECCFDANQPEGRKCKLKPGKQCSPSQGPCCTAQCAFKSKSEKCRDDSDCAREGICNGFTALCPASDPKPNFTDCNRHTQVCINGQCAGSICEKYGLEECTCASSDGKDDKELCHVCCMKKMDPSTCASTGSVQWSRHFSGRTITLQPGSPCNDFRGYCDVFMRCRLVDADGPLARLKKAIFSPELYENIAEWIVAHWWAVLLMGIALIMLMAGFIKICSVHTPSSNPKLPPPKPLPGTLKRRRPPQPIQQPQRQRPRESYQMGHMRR
Tn6 DDE FP: DD(E)-Tn6 binding inhibition, primary FP screen | 0.21% of 370,000 active | inhibition, % at 8.3 µM | P02675 | Fibrin DD(E) TRITC-Tn6 fluorescence polarization displacement | AID 720509;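 active = inhibition above a per-campaign cutoff: mean of compounds within control limits plus 3 SD, cut at about 15% in these data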
MT1-MMP act inh: MT1-MMP (human) activation inhibition; P50281; HT1080 RFP-PRO-GFP cells, GFP/RFP ratio fluorescence, overnight; percent of plate control window, DMSO zero; GFP/RFP ratio change, % at 20 µM; 0.061% of 360,000 active;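 active = GFP/RFP ratio change of at least 30% with cell ATP level not reduced by more than half and red fluorescence within 50% of control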
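Assay system: HT1080 cells carrying an RFP-PRO-GFP reporter | Dosing: Single dose of 20 µM compound, 1% DMSO final | Incubation: Cells overnight before dosing, compound overnight, 37 °C, 5% CO2 | Evaluation: GFP/RFP fluorescence ratio | Control set: DMSO and RFP-L50D-GFP cell wells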
Tn7 DDE conf: confirmation of inhibitors of Tn7 binding to human fibrin DD(E). 5% of 460 active. shares compounds with DDE Tn7 FP inh. inhibition, % at 8.3 µM. FP displacement of TRITC-Tn7 peptide from DD(E); 0% set at plate's compound-well median. AID 720628;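 active = inhibition above the campaign cutoff, the mean of compounds within control limits plus 3 SD, cut at about 14% in these data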;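 also: displacers lower polarization since freed probe rises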
Tn7 DDE ctr: DD(E)-Tn7 binding inhibition, counter-screen; 3% of 460 active; fibrin DD(E), TRITC-Tn7 probe displacement, fluorescence polarization; inhibition, % at 8.3 µM; shares compounds with DDE Tn7 FP inh;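 active = inhibition above the cutoff, the mean of compounds lying between the control bounds plus 3 SD of those compounds, cut at about 17% in these data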
Numbers stand for hits; i = inactive; nt = no result given. Compounds with a hit are over-represented: about 1.6% of the library has one in this group of screens.

SMILES	ADAM17 inh	DDE Tn7 FP inh	ADAM10 inh	Tn6 DDE FP	MT1-MMP act inh	Tn7 DDE conf	Tn7 DDE ctr
O=C(COc1cccc(F)c1)NNC(=O)c1cccc(-n2cccc2)c1	i	i	i	i	i	nt	nt
COC(=O)[C@]12C[C@H](CC(=O)NCc3cccc4ccccc34)C(=O)N(Cc3cccc4ccccc34)C1=C[C@H](C(C)C)O[C@@H]2C1CC1	i	i	i	i	nt	nt	nt
CC[C@H](NC(=O)[C@@H](Cc1ccccc1)NC(=O)[C@H]1O[C@@H](n2ccc(=O)[nH]c2=O)[C@H](O)[C@@H]1O)c1ccccc1	i	i	i	i	nt	nt	nt
Cn1cc(C(=O)c2ccc(Cl)cc2Cl)cc1C(=O)N/N=C(\N)COc1ccccc1	i	i	i	i	i	nt	nt
CC1CCc2nn(CC(=O)Nc3c(F)cc(F)cc3Br)cc2C1 (configuration not stated)	i	i	i	i	i	nt	nt
CC(=O)N1CCCN(C(=O)c2ccc3nc(Cc4cccc(Cl)c4)oc3c2)CC1	i	i	i	i	i	nt	nt
CC(OC(=O)c1ccco1)C(=O)Nc1ccc(Cl)cn1 (configuration not stated)	i	15	i	i	i	i	i
COC(=O)[C@H](C(C)C)N(CCCc1cn(Cc2ccccc2)nn1)S(=O)(=O)c1ccccc1Br	i	i	i	i	nt	nt	nt
COc1cc(O)c(C(CCN2CCOCC2)c2ccc(N(C)C)cc2)c(OC)c1 (configuration not stated)	i	14	i	i	i	i	i
O=c1ccn([C@@H]2O[C@H](CNCc3ccc(-c4cc(C(F)(F)F)ccc4Cl)o3)[C@@H](O)[C@H]2O)c(=O)[nH]1	i	i	i	i	i	nt	nt
COc1ccc(CNC(=O)C(OC(=O)c2ccco2)c2ccccc2F)cc1 (configuration not stated)	i	14	i	i	i	i	i
COC(=O)C1=C(C)N(Cc2cccc(C(F)(F)F)c2)C(=NCc2ccc3c(c2)OCO3)NC1c1cccc(Cl)c1 (configuration not stated)	i	i	i	i	nt	nt	nt
C[C@H](O)[C@@H]1C(=O)N2CCc3c([nH]c4c(-c5ccc6c(c5)OCO6)cccc34)[C@@H]2C[C@@H]1N(C)C(=O)Nc1ccccc1	i	i	i	i	nt	nt	nt
CC1=CC(c2ccc(Cl)cc2)n2nc(NS(=O)(=O)c3ccc(C)cc3)nc2N1 (configuration not stated)	i	14	i	i	i	i	i
C=CCC(=O)NC1CCCc2c1cnn2-c1cc(F)cc(F)c1 (configuration not stated)	i	15	i	i	i	i	i
Cc1cccc(N2C(=O)CN(Cc3cccs3)C2=S)c1	i	15	i	i	i	i	i
C=CCOc1ccc(/C=C/C(=O)N2CCCN(S(=O)(=O)c3c(C)noc3C)CC2)cc1	i	15	i	i	i	i	i
N#Cc1ccc(Cl)cc1NC(=O)COC(=O)c1cccc(S(=O)(=O)N2CCOCC2)c1	i	14	i	i	i	i	i
O=C(OCc1cn([C@H]2CN(C(=O)C3CCCCC3)[C@@H](c3ccccc3)C[C@@H]2O)nn1)c1ccccc1	i	15	i	i	i	i	i
Nc1[nH]c(C(=O)c2ccccc2)c(-c2ccc(Br)cc2)c1C(=O)N1CCN(CCO)CC1	i	i	i	i	nt	nt	nt
Cc1ccc(NC(=S)NNC(=O)CCn2cc(C)cn2)cc1	i	i	i	i	i	nt	nt
O=C(Cc1ccccc1)NNC1=NS(=O)(=O)c2ccccc21	i	14	i	i	i	i	i
CCN(CC)CCCNc1ccc2ncn3c4ccc(O)cc4c(=O)c1c23	i	40	i	i	i	i	i
CCOc1ccc(NC(=O)CN2CCN(CC(=O)Nc3ccc4c(c3)OCCO4)CC2)cc1	i	15	i	i	i	i	i
S=C1NC[C@H](Cc2ccccc2)N1CC1CCN(CCCC2CCCCC2)CC1	i	i	i	i	nt	nt	nt
SMILES	ADAM17 inh	DDE Tn7 FP inh	ADAM10 inh	Tn6 DDE FP	MT1-MMP act inh	Tn7 DDE conf	Tn7 DDE ctr
O=C(O)c1cc(=O)c2ccccc2[nH]1	i	14	i	i	i	i	i
CC(=O)Nc1ccc(NC(=O)[C@@H](NC(=O)c2ccccc2F)C(C)C)cc1	i	15	i	i	i	i	i
Cc1cc2c(cc1C)C(c1cccc([N+](=O)[O-])c1)CC(=O)N2 (configuration not stated)	i	14	i	i	nt	i	i
Cc1ccc(-c2csc3ncnc(SCC(N)=O)c23)cc1	i	16	i	i	nt	i	i
O=S1(=O)c2ccc(N3CCN(Cc4ccccc4F)CC3)cc2Oc2ccccc2CN1Cc1cn(Cc2ccc(F)cc2)nn1	i	i	i	i	nt	nt	nt
CCOC(=O)CCC(=O)NCc1ccc2c(c1)cc(C)n2C	i	i	i	i	i	nt	nt
COc1cccc(NC(=O)CN2C(=O)CSc3ccc(S(=O)(=O)N4CCOCC4)cc32)c1	i	i	i	i	i	nt	nt
CC(=O)Nc1ccc(Nc2c3c4c(cccc4n(C)c2=O)C(=O)c2ccccc2-3)cc1	i	19	i	i	i	i	i
CC(C)(C)c1ccc(C2(C)NC(=O)N(CC(=O)NCc3cccs3)C2=O)cc1 (configuration not stated)	i	i	i	i	i	nt	nt
COc1ccc(NC(=S)N(Cc2ccccn2)Cc2ccccc2Cl)cc1	i	i	i	i	i	nt	nt
COc1ccc2[nH]c(=O)c(CN(C)C(=O)c3ccncc3)cc2c1	i	15	i	i	i	i	i
O=C1CCCC2=C1C(c1ccsc1)CC(=O)N2c1ccccc1F (configuration not stated)	i	15	i	i	i	i	i
O=C(c1cccs1)N1CCC(Cc2ccccc2)CC1	i	14	i	i	i	i	i
CCOc1ccc(-n2c(COc3ccccc3)nnc2SCc2nc3ccccc3[nH]2)cc1	i	i	i	i	nt	nt	nt
Cn1c(=O)c(NC2CCCCC2)c2c3c(cccc31)C(=O)c1ccccc1-2	i	19	i	i	i	i	i
CCOC(=O)Cn1nc(-c2ccc(F)cc2)oc1=O	i	14	i	i	i	i	i
COc1cc(O)c(C(CC(=O)N2CCCC(C)C2)c2ccccc2)c(OC)c1 (configuration not stated)	i	i	i	i	nt	nt	nt
COc1ccccc1N(C)S(=O)(=O)c1ccc(C(=O)OCC(=O)NCC(F)(F)F)cc1	i	14	i	i	i	i	i
O=[N+]([O-])c1ccc(CNc2ccc(Cl)cc2)s1	i	i	i	i	i	nt	nt
O=[N+]([O-])c1cccc(S(=O)(=O)N2CN(c3ccc(Br)cc3)c3nc4ccccc4nc32)c1	i	17	i	i	i	i	i
N/C(=N\OC(=O)c1ccc2c(c1)OCO2)c1ccncc1	i	15	i	i	i	i	i
